Laboratory results from ChEMBL document CHEMBL1129980, “New non-peptide endothelin-A receptor antagonists: synthesis, biological properties, and structure-activity relationships of 5-(dimethylamino)-N-pyridyl-,-N-pyrimidinyl-,-N-pyridazinyl-, and -N-pyrazinyl-1-naphthalenesulfonamides” (J Med Chem, 1997).

Columns and labels:
[1] = target: T1, Endothelin-1 receptor (Homo sapiens) (UniProt P25101); test: Percent inhibition at 10 uM of displacement of radiolabeled endothelin-1 [125-I]ET-1 from membranes prepared from cloned human Endothelin A receptor expressed in mouse erythroleukemic (MEL) cells; type: cell membranes
T1 sequence (whole entry): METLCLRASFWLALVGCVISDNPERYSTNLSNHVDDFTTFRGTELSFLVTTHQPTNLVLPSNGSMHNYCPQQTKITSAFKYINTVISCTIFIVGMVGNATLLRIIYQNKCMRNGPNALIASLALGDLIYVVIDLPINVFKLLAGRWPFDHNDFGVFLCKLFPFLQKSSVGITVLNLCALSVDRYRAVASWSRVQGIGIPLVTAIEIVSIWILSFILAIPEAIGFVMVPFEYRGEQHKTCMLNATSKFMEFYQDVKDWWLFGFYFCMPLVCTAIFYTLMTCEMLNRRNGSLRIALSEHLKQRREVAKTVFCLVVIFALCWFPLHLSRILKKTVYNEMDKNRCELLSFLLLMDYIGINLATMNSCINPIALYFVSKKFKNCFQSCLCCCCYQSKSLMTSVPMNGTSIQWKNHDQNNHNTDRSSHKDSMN

Endothelin-1 receptor [2] = target: T2, Endothelin-1 receptor (Homo sapiens, UniProt P25101); test: Inhibition of specific binding of [125-I]ET-1 to human endothelin A receptor
T2 sequence (P25101 whole entry): T1 sequence (whole entry)

Rattus norvegicus [3] = test: Mean dose ratio(MDR) for inhibition of pressor response 0.5 hr after oral administration of compound at 10 mg/kg to conscious, normotensive rats; type: functional
Summary of the method: (§1)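 Male Alderley Park Wistar rats (220–260 g, n = 6) were catheterized (arterial and venous) under Saffan anesthesia and tested conscious. Cumulative big ET-1 i.v. dose–response curves (0.1–4.0 nmol/kg) were run before and at set times after oral compound. The big ET-1 dose raising mean arterial pressure by 30 mmHg gave the dose-ratio shift, averaged to a mean dose ratio.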

[4] = Acidity constant was measured; type: ADME
Rattus norvegicus [5] = test: Mean dose ratio(MDR) for inhibition of pressor response 5 hr after oral administration of compound at 10 mg/kg to conscious, normotensive rats; type: functional; summary of the method: as §1
Rattus norvegicus [6] = test: Mean dose ratio(MDR) for inhibition of pressor response 5 min after intravenous administration of compound at 10 mg/kg to pithed rats; type: functional
Summary of the method: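 Male Alderley Park Wistar rats (280–320 g, n = 4) were pithed under halothane, with arterial and venous catheters placed. Cumulative big ET-1 dose–response curves (0.1–4.0 nmol/kg) were run before and 5 min after i.v. compound. The big ET-1 dose raising mean arterial pressure by 30 mmHg gave the dose ratio, reported as a mean with 95% confidence limits.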

Cavia porcellus = species: Cavia porcellus; test: Antagonism of ET-A induced contractile response in guinea pig portal vein; type: functional; conditions: read-out: pA2 (converted)
Summary of the method: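 A portal vein ring (about 4 mm) from guinea pigs of either sex (>250 g, n = 3–6) was held for isometric recording of circular muscle in oxygenated Krebs (95% O2/5% CO2) at 32 °C. After about 1.5 h equilibration, a cumulative partial big ET-1 curve was run in 3-fold steps up to >100 mg tension.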

Rattus norvegicus [7] = test: Mean dose ratio(MDR) for inhibition of pressor response 3 hr after oral administration of compound at 10 mg/kg to conscious, normotensive rats; type: functional; summary of the method: as §1
Rattus norvegicus [8] = test: Mean dose ratio(MDR) for inhibition of pressor response 1 hr after oral administration of compound at 10 mg/kg to conscious, normotensive rats; type: functional; summary of the method: as §1
Endothelin-1 receptor [9] = target: T2, Endothelin-1 receptor; test: Inhibition of specific binding of [125-I] ET-1 to human Endothelin A receptor
Summary of the method: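 Membranes from mouse erythroleukemic MEL-C88 cells expressing cloned human ETA were incubated with [125I]ET-1 (30 pM final) and competing ligands for 180 min at 30 °C. Incubation was stopped by filtration through GF/B filters, and bound radioligand was counted by gamma counting. pIC50 was taken from inhibition of specific binding; n is given per compound.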

SMILES	inhibition [1]	IC50 (Endothelin-1 receptor [2])	other results
CN(C)c1cccc2c(S(=O)(=O)Nc3cnc(Br)nc3)cccc12	88%	631 nM	
COc1nc(Cl)cnc1NS(=O)(=O)c1cccc2c(N(C)C)cccc12	97%	10 nM	MDR (Rattus norvegicus [3]): 3.91; pKa [4]: 5; MDR (Rattus norvegicus [5]): 2.07; MDR (Rattus norvegicus [6]): 8.87; Kb (Cavia porcellus): 63.1 nM; MDR (Rattus norvegicus [7]): 2.54; MDR (Rattus norvegicus [8]): 4.42
Cc1cc(NS(=O)(=O)c2cccc3c(N(C)C)cccc23)nnc1Cl	64%	5010 nM	
CN(C)c1cccc2c(S(=O)(=O)Nc3ccc(Cl)nn3)cccc12	70%	200 nM	
CN(C)c1cccc2c(S(=O)(=O)Nc3ncccn3)cccc12	54%		
Cc1nc(NS(=O)(=O)c2cccc3c(N(C)C)cccc23)ccc1Br	54%	10000 nM	
Cc1ccc(NS(=O)(=O)c2cccc3c(N(C)C)cccc23)nc1	79%	1580 nM	
COc1nc(Br)cnc1NS(=O)(=O)c1cccc2ccccc12	83%		
CN(C)c1cccc2c(S(=O)(=O)Nc3ccc(Br)nc3)cccc12	95%	251 nM	
CN(C)c1cccc2c(S(=O)(=O)Nc3cnc(Cl)cn3)cccc12	97%	158 nM	
COc1nc(C)cnc1NS(=O)(=O)c1cccc2c(N(C)C)cccc12	98%	7.94 nM	
CN(C)c1cccc2c(S(=O)(=O)Nc3ccc(Br)nn3)cccc12	95%	251 nM	
CCCc1nc(Br)cnc1NS(=O)(=O)c1cccc2c(N(C)C)cccc12	< 30%		
CN(C)c1cccc2c(S(=O)(=O)Nc3cccnn3)cccc12	< 30%		
Cc1cc(Br)cnc1NS(=O)(=O)c1cccc2c(N(C)C)cccc12	94%	316 nM	
Cc1nc(Br)cnc1NS(=O)(=O)c1cccc2c(N(C)C)cccc12	96%	631 nM	
CCN(C)c1cccc2c(S(=O)(=O)Nc3ncc(Br)nc3OC)cccc12	99%		IC50 (Endothelin-1 receptor [9]): 12.6 nM
CN(C)c1cccc2c(S(=O)(=O)Nc3ncc(Br)nc3OCc3ccccc3)cccc12	< 30%		
CN(C)c1cccc2c(S(=O)(=O)Nc3cnccn3)cccc12	58%	1000 nM	
CCNc1cccc2c(S(=O)(=O)Nc3ncc(Br)nc3OC)cccc12	95%	2.51 nM	
Cc1ccc(NS(=O)(=O)c2cccc3c(N(C)C)cccc23)nn1	68%	1580 nM	
CN(C)c1cccc2c(S(=O)(=O)Nc3ncc(Br)cn3)cccc12	80%	2000 nM	
CCOc1nc(Br)cnc1NS(=O)(=O)c1cccc2c(N(C)C)cccc12	92%	501 nM	

SMILES	inhibition [1]	IC50 (Endothelin-1 receptor [2])	other results
CN(C)c1cccc2c(S(=O)(=O)Nc3cccnc3)cccc12	< 30%		
Cc1cnc(NS(=O)(=O)c2cccc3c(N(C)C)cccc23)cn1	91%	1260 nM	
CN(C)c1cccc2c(S(=O)(=O)Nc3ccc(Cl)cn3)cccc12	95%	2000 nM	
CCc1nc(Br)cnc1NS(=O)(=O)c1cccc2c(N(C)C)cccc12	68%	2510 nM	
CN(C)c1cccc2c(S(=O)(=O)Nc3ccc(Br)cc3)cccc12	72%	3160 nM	
CN(C)c1cccc2c(S(=O)(=O)Nc3ncc(Br)[nH]c3=O)cccc12		5010 nM	
CN(C)c1cccc2c(S(=O)(=O)Nc3ccc(C#N)nn3)cccc12	< 30%		
COc1nc(Br)cnc1NS(=O)(=O)c1cccc2c(N(C)C)cccc12	93%	63.1 nM	
CN(C)c1cccc2c(S(=O)(=O)Nc3ccc(I)cn3)cccc12	84%	5010 nM	
Cc1cc(Cl)nnc1NS(=O)(=O)c1cccc2c(N(C)C)cccc12	89%	398 nM	
CN(C)c1cccc2c(S(=O)(=O)Nc3ccc(Br)cn3)cccc12	91%	1580 nM	
CNc1cccc2c(S(=O)(=O)Nc3ncc(Br)nc3OC)cccc12	100%	15.8 nM	
CN(C)c1cccc2c(S(=O)(=O)Nc3ccccn3)cccc12	< 30%		
CCOc1ccc(NS(=O)(=O)c2cccc3c(N(C)C)cccc23)nn1	64%	3980 nM	
CN(C)c1cccc2c(S(=O)(=O)Nc3ccc(Cl)cc3)cccc12	30%	7940 nM	
CN(C)c1cccc2c(S(=O)(=O)Nc3ncc(Cl)cn3)cccc12	84%	1580 nM	
COc1ccc(NS(=O)(=O)c2cccc3c(N(C)C)cccc23)nn1	92%	316 nM	
CN(C)c1cccc2c(S(=O)(=O)Nc3ncc(Br)nc3C#N)cccc12	< 30%		
CN(C)c1cccc2c(S(=O)(=O)Nc3ncc(Br)nc3O)cccc12	81%		
Cc1noc(NS(=O)(=O)c2cccc3c(N(C)C)cccc23)c1C [BMS-182874]	98%		MDR (Rattus norvegicus [3]): 3.37; pKa [4]: 4.5; MDR (Rattus norvegicus [5]): 1.55; MDR (Rattus norvegicus [6]): 2.68; MDR (Rattus norvegicus [7]): 2.18; MDR (Rattus norvegicus [8]): 2.28
CN(C)c1cccc2c(S(=O)(=O)Nc3cnc(Br)cn3)cccc12	96%	126 nM	
CN(C)c1cccc2c(S(=O)(=O)Nc3ccc(Cl)nc3)cccc12	81%	1260 nM	
